Data taken from ChEMBL document CHEMBL5696442, “Discovery of type II inhibitors of TGFβ-activated kinase 1 (TAK1) and mitogen-activated protein kinase kinase kinase kinase 2 (MAP4K2)” (J Med Chem, 2015).
pIC50: −log10 of the molar value. The source made the active and inactive calls. No cut-off for these calls is given here.

Assays:
[1] = biological target: Focal adhesion kinase 1 (Homo sapiens) (UniProt Q05397); assay: Inhibition of FAK Lys1 labeling site in human Huh-7 cell lysate at 1 uM by KiNativ Profiling analysis relative to control; format: subcellular
Sequence of Focal adhesion kinase 1 (Homo sapiens) (Q05397 2-1052 limits assumed): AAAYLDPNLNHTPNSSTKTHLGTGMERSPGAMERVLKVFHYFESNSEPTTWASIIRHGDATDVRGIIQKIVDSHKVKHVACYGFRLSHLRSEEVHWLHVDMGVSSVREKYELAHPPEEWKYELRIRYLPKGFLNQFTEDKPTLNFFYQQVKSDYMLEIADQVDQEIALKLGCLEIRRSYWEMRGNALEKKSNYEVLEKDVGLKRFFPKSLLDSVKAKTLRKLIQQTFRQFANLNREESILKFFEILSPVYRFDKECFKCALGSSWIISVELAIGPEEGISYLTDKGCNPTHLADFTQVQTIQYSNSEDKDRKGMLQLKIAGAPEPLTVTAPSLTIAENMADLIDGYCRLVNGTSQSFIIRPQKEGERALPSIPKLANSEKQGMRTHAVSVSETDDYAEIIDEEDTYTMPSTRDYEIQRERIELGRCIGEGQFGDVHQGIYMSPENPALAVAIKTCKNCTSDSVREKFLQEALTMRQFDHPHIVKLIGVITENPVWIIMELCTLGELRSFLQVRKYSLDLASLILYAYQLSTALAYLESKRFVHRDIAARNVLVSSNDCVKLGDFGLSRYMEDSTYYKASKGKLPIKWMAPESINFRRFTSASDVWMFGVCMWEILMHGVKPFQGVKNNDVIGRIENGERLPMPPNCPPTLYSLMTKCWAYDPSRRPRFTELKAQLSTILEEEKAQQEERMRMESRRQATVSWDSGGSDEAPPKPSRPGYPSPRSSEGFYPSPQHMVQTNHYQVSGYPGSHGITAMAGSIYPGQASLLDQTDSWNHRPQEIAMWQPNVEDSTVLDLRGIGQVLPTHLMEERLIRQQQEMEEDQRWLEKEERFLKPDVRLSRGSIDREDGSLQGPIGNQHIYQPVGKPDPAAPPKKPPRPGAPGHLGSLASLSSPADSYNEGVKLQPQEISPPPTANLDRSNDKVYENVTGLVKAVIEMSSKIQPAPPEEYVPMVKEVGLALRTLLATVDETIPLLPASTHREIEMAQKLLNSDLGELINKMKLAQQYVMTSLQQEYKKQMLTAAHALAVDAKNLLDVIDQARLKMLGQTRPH

[2] = biological target: Glycogen synthase kinase-3 alpha (Homo sapiens) (UniProt P49840); assay: Inhibition of GSK3A Lys2 labeling site in human Huh-7 cell lysate at 1 uM by KiNativ Profiling analysis relative to control; format: subcellular
Sequence of Glycogen synthase kinase-3 alpha (Homo sapiens) (P49840 2-483 limits assumed): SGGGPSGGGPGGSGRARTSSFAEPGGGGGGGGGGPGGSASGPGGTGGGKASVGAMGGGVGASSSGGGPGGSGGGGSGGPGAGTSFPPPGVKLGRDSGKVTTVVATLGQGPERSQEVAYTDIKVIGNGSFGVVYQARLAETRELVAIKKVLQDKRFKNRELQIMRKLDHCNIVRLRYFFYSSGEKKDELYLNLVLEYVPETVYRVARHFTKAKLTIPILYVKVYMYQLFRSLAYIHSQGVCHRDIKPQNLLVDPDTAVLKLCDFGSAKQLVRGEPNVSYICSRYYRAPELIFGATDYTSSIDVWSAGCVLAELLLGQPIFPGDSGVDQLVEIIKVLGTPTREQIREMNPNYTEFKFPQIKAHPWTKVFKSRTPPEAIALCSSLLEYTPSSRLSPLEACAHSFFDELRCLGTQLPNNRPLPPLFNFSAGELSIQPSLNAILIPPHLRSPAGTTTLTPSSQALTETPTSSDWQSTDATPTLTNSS

[3] = biological target: T1, Serine/threonine-protein kinase D3 (Homo sapiens) (UniProt O94806); assay: Inhibition of PKD3 Lys2 labeling site in human Huh-7 cell lysate at 1 uM by KiNativ Profiling analysis relative to control; format: subcellular
T1 sequence (whole entry): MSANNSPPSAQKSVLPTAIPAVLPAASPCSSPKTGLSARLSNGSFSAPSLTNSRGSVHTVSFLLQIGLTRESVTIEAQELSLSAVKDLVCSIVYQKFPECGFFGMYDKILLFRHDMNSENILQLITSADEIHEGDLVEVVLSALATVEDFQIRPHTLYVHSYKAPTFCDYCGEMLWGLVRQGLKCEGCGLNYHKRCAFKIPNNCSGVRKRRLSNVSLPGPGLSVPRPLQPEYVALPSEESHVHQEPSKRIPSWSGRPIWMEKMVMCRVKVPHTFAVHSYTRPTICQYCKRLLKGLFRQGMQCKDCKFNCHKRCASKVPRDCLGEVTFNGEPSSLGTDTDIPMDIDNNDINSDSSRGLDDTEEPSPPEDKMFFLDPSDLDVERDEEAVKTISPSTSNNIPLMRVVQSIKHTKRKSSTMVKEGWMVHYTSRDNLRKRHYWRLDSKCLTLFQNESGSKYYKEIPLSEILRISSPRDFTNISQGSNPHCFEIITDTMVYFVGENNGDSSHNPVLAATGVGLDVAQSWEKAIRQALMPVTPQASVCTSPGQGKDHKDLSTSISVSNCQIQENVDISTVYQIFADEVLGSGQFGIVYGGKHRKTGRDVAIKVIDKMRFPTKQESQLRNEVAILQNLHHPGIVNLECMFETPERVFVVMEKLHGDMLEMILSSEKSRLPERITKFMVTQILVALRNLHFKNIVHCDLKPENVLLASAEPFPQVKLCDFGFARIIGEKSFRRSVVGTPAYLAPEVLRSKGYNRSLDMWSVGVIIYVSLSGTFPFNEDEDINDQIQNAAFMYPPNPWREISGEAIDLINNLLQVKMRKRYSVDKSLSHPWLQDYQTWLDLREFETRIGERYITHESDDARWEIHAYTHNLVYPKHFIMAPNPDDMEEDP

[4] = biological target: eIF-2-alpha kinase GCN2 (Homo sapiens) (UniProt Q9P2K8); assay: Inhibition of GCN2 K2 labeling site in human Huh-7 cells at 1 uM by KiNativ Profiling analysis relative to control; format: cell-based
[5] = biological target: Cyclin-dependent kinase 17 (Homo sapiens) (UniProt Q00537); assay: Inhibition of PCTAIRE2 K2 labeling site in human Huh-7 cells at 10 uM by KiNativ Profiling analysis relative to control; format: cell-based
Sequence of Cyclin-dependent kinase 17 (Homo sapiens) (Q00537 whole entry, looked up): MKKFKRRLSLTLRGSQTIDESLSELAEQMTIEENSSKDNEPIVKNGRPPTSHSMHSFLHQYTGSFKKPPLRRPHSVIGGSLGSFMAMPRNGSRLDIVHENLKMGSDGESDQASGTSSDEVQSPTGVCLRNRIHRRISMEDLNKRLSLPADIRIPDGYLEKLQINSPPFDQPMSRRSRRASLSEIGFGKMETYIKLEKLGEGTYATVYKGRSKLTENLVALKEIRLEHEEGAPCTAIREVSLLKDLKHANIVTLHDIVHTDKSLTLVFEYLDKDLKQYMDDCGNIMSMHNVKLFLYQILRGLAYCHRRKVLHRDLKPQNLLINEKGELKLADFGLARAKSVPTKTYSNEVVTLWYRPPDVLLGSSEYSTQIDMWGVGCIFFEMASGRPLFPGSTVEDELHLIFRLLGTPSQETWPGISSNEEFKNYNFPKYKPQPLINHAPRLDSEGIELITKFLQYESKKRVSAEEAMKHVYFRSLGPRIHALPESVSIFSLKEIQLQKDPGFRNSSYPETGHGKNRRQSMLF

[6] = biological target: RAC-gamma serine/threonine-protein kinase (Homo sapiens) (UniProt Q9Y243); assay: Inhibition of AKT3 ATP Loop labeling site in human A-375 cells at 0.5 uM by KiNativ Profiling analysis relative to control; format: cell-based
Sequence of RAC-gamma serine/threonine-protein kinase (Homo sapiens) (Q9Y243 whole entry): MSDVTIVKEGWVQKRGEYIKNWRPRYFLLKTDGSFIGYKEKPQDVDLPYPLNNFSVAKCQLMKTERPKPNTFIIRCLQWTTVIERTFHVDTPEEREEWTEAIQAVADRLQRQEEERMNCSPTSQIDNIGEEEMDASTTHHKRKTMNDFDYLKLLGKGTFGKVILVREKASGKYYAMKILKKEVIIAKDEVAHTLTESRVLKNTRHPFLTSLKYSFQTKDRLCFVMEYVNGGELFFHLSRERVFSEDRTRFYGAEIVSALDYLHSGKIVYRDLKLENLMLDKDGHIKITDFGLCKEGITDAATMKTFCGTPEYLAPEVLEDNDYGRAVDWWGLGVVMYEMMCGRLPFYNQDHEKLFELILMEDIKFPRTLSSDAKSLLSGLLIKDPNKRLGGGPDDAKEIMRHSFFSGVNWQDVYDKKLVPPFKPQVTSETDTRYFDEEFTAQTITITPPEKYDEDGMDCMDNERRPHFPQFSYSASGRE
How it was run: (§1)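 Live A375 melanoma cells were treated with compound at 5 or 0.5 μM, then lysed. The lysates were labeled with a lysine-reactive ATP or ADP-biotin probe. Kinase protection from probe labeling was measured by KiNativ.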

[7] = biological target: T2, Serine/threonine-protein kinase STK11 (Homo sapiens) (UniProt Q15831); assay: Inhibition of LKB1 Lys2 labeling site in human A-375 cells at 0.05 uM by KiNativ Profiling analysis relative to control; format: cell-based
T2 sequence (whole entry): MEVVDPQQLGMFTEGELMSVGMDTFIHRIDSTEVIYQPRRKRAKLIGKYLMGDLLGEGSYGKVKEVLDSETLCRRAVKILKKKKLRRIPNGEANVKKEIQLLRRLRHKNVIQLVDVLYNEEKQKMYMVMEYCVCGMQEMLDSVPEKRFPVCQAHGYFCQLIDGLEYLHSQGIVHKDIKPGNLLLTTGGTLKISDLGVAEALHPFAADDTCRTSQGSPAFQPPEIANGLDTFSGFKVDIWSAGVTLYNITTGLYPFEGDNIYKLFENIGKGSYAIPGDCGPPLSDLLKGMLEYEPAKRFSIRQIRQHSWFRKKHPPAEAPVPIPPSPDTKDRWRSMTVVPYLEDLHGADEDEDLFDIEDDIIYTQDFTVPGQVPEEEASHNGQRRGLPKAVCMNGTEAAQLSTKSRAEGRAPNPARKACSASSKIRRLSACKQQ

[8] = biological target: Mitogen-activated protein kinase kinase kinase kinase 4 (Homo sapiens, UniProt O95819); assay: Inhibition of ZC1/HGK (unknown origin) Lys1 labeling site by KiNativ Profiling analysis
Sequence of Mitogen-activated protein kinase kinase kinase kinase 4 (O95819 whole entry): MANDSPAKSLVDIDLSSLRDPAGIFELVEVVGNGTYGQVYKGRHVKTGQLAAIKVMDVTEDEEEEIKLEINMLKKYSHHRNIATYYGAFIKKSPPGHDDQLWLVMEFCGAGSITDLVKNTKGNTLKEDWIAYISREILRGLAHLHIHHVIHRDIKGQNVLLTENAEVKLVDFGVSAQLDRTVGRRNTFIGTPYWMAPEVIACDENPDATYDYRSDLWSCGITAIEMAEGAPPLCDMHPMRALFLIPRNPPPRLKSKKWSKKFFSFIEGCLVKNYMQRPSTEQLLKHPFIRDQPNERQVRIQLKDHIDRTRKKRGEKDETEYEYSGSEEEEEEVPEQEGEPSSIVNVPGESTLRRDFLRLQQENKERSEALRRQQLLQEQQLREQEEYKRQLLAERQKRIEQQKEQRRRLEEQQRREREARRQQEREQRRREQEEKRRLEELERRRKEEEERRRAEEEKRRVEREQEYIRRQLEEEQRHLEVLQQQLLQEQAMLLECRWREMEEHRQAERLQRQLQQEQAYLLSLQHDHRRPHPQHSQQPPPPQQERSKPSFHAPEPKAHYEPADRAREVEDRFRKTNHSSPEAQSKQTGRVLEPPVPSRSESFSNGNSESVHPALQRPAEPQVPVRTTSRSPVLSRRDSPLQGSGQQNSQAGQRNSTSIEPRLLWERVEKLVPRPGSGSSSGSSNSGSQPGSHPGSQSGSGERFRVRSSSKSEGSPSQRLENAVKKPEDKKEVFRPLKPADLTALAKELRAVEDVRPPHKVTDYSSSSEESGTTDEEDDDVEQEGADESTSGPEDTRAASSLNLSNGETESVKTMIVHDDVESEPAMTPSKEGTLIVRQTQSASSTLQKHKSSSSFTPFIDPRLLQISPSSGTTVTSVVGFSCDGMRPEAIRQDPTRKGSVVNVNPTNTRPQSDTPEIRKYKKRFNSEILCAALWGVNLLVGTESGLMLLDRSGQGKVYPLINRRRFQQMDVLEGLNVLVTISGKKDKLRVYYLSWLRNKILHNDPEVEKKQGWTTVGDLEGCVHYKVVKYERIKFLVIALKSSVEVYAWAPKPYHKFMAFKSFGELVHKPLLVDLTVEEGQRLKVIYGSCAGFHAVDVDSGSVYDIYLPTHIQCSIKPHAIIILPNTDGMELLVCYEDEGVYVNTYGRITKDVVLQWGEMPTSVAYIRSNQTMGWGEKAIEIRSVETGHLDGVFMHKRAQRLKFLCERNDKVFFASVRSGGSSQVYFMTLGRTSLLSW

[9] = biological target: Protein kinase C delta type (Homo sapiens) (UniProt Q05655); assay: Inhibition of PRKCD (unknown origin) at 10 uM by Ambit Kinomescan binding assay
[10] = biological target: Serine/threonine-protein kinase 10 (Homo sapiens) (UniProt O94804); assay: Inhibition of LOK Lys1 labeling site in human A-375 cells at 5 uM by KiNativ Profiling analysis relative to control; format: cell-based
[11] = biological target: Serine/threonine-protein kinase 38-like (Homo sapiens) (UniProt Q9Y2H1); assay: Inhibition of NDR2 Lys1 labeling site harbouring DTGHIYAMKILR in human A-375 cells at 0.05 uM by KiNativ Profiling analysis relative to control; format: cell-based
Sequence of Serine/threonine-protein kinase 38-like (Homo sapiens) (Q9Y2H1 2-464 limits assumed): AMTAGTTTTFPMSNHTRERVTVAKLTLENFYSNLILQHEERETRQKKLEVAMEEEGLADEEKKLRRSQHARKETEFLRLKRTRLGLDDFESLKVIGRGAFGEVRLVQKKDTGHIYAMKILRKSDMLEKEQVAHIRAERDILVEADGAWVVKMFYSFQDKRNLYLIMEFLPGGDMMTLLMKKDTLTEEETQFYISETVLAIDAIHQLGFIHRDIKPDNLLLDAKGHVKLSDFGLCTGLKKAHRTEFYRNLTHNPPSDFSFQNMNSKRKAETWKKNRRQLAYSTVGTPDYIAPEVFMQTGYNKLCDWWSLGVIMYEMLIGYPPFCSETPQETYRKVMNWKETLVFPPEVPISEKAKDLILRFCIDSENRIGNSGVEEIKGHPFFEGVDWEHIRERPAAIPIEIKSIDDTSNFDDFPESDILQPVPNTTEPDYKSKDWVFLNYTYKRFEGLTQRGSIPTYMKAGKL

[12] = biological target: Serine/threonine-protein kinase B-raf (Homo sapiens, UniProt P15056); assay: Inhibition of BRAF Lys2 labeling site in human A-375 cells at 5 uM by KiNativ Profiling analysis relative to control; format: cell-based; how it was run: as §1
Sequence of Serine/threonine-protein kinase B-raf (P15056 whole entry): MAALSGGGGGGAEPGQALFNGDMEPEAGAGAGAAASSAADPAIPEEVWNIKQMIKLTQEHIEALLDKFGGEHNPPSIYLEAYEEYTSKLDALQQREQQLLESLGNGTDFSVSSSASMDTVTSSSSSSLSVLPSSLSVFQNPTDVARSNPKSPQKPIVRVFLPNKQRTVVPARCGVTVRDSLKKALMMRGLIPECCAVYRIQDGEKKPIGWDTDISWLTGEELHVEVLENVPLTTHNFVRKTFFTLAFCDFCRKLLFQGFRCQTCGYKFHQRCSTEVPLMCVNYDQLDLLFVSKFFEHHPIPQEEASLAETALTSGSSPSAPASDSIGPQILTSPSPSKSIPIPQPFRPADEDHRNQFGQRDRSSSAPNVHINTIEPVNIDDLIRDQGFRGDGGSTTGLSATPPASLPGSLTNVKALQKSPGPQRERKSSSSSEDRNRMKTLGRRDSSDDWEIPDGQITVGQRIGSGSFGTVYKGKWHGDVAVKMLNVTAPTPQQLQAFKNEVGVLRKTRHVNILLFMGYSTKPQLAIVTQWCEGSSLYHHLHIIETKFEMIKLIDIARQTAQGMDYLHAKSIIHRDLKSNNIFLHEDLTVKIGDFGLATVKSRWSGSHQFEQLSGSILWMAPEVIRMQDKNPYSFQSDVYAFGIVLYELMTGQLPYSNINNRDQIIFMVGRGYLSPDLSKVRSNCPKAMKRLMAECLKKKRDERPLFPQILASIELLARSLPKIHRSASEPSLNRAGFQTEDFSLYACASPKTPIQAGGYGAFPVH

[13] = system: Mast/stem cell growth factor receptor Kit (Homo sapiens), P10721 [V559D,T670I]; assay: Inhibition of KIT V559D/T670I double mutant (unknown origin) at 10 uM by Ambit Kinomescan binding assay relative to control
[14] = system: Hepatocyte growth factor receptor (Homo sapiens), P08581 [M1250T]; assay: Inhibition of MET M1250T mutant (unknown origin) at 1 uM by Ambit Kinomescan binding assay relative to control
[15] = biological target: Mitogen-activated protein kinase kinase kinase 12 (Homo sapiens) (UniProt Q12852); assay: Inhibition of DLK Lys2 labeling site harbouring in human A-375 cells at 0.5 uM by KiNativ Profiling analysis relative to control
[16] = biological target: Glycogen synthase kinase-3 alpha (Homo sapiens) (UniProt P49840); assay: Inhibition of GSK3A (unknown origin) at 1 uM by Ambit Kinomescan binding assay relative to control; values are per cent of control
[17] = biological target: Phosphatidylinositol 4,5-bisphosphate 3-kinase catalytic subunit alpha isoform (Homo sapiens) (UniProt P42336); assay: Inhibition of PIK3CA ATP labeling site in human A-375 cells at 0.05 uM by KiNativ Profiling analysis relative to control; format: cell-based

SMILES | inhibition [1] | inhibition [2] | inhibition [3] | inhibition [4] | inhibition [5] | inhibition [6] | inhibition [7] | pIC50 [8] | inhibition [9] | inhibition [10] | inhibition [11] | inhibition [12] | inhibition [13] | inhibition [14] | inhibition [15] | residual activity [16] | inhibition [17]
CNc1cc(Oc2cc(C(=O)Nc3cc(N4CCN(C)CC4)cc(C(F)(F)F)c3)ccc2C)ncn1 | 3.3% | -5.8% | 12.4% | – | – | – | – | – | – | – | – | – | – | – | – | – | –
CCN1CCN(Cc2ccc(NC(=O)c3ccc(C)c(Oc4ccnc5[nH]ccc45)c3)cc2C(F)(F)F)CC1 | – | – | – | 12% | 41.7% | -1.8% | 13.1% | 5.49 | inactive | 82.3% | 5.4% | 66.8% | 0.05% | – | – | – | –
CCN1CCN(Cc2ccc(NC(=O)c3ccc(C)c(/C=C/c4cnc5[nH]ccc5c4OC)c3)cc2C(F)(F)F)CC1 | – | – | – | – | – | 25.1% | 28.3% | 5.01 | – | – | -0.9% | 61.5% | – | 74% | 0.8% | 100% | 39%
